Tests used:
[1] = Metabolic stability in mouse liver microsomes assessed as parent compound metabolism after 30 mins by LC-MS analysis; assay type: ADME, Microsome; conditions: read-out: Drug metabolism
Outline: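 Male CD1 mouse liver microsomes (1 mg/mL protein) incubated with 10 μM compound plus NADPH 1 mM, UDPGA 2.5 mM and MgCl2 3 mM in 10 mM PBS at 37 °C for 0 and 30 min. NADPH/UDPGA-free controls included. LC–MS quantitation of remaining compound; reported as percent parent metabolized after 30 min.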

[2] = Metabolic stability in human liver microsomes assessed as parent compound metabolism after 30 mins by LC-MS analysis; assay type: ADME, Microsome; conditions: read-out: Drug metabolism
Outline: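 Test compound at 10 μM with pooled mixed-gender human liver microsomes (1 mg/mL protein), NADPH 1 mM, UDPGA 2.5 mM and MgCl2 3 mM in 10 mM PBS at 37 °C for 0 and 30 min. Controls omit NADPH/UDPGA. Compound remaining measured by LC–MS; reported as percent of parent metabolized at 30 min.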

[3] = target: T1, Aurora kinase A (Homo sapiens, UniProt O14965); assay: Inhibition of GST-tagged human Aurora A kinase expressed in baculovirus system
T1 sequence (O14965 whole entry): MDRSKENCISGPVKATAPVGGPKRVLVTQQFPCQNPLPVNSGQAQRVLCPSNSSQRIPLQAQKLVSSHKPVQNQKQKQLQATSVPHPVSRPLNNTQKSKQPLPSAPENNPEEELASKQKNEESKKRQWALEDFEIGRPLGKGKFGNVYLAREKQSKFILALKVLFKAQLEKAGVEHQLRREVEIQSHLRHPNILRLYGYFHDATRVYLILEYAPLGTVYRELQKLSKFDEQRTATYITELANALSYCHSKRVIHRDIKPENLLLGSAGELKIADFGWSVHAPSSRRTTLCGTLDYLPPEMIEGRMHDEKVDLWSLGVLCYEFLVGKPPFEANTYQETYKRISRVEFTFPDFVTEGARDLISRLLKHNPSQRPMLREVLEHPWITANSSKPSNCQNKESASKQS

[4] = test system: SW-620; assay: cells; conditions: Homo sapiens, SW-620, 72 h
[5] = target: hERG (KCNH2) (Homo sapiens, UniProt Q12809); assay: Inhibition of human ERG at 10 uM by cell-based electrophysiology assay
Sequence of hERG (KCNH2) (Q12809 whole entry): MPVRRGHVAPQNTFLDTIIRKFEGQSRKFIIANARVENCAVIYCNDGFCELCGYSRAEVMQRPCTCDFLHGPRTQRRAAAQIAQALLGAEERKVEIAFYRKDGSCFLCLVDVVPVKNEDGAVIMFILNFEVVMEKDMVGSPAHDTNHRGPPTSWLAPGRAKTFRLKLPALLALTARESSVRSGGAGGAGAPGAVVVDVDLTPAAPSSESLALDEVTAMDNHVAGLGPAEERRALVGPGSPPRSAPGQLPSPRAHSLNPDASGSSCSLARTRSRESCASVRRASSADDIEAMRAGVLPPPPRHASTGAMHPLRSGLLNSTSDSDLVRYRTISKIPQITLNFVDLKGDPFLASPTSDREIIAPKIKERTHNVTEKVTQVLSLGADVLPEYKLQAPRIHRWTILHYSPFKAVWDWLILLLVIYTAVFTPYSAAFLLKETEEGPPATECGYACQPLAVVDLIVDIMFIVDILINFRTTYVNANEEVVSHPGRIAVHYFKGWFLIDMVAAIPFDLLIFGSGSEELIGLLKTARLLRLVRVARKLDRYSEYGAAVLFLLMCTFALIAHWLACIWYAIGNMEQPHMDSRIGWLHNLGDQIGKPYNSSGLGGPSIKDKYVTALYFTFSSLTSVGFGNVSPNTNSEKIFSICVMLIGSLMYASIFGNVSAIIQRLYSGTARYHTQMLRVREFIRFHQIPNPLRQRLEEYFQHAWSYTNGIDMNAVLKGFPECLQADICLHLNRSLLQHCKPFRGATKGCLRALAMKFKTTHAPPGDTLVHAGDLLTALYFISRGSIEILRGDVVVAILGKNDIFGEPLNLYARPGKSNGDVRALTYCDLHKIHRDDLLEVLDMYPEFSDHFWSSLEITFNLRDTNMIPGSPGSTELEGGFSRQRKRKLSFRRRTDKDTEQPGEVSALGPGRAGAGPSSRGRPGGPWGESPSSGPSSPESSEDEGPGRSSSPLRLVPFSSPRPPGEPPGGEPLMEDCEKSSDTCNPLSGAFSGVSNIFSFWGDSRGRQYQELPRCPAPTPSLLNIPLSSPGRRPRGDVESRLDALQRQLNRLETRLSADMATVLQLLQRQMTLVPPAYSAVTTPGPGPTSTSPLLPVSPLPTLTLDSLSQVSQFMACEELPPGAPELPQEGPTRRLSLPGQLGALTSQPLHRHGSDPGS

[6] = Binding affinity to FLT3 ITD mutant
[7] = target: T2, Receptor-type tyrosine-protein kinase FLT3 (Homo sapiens, UniProt P36888)
T2 sequence (P36888 whole entry): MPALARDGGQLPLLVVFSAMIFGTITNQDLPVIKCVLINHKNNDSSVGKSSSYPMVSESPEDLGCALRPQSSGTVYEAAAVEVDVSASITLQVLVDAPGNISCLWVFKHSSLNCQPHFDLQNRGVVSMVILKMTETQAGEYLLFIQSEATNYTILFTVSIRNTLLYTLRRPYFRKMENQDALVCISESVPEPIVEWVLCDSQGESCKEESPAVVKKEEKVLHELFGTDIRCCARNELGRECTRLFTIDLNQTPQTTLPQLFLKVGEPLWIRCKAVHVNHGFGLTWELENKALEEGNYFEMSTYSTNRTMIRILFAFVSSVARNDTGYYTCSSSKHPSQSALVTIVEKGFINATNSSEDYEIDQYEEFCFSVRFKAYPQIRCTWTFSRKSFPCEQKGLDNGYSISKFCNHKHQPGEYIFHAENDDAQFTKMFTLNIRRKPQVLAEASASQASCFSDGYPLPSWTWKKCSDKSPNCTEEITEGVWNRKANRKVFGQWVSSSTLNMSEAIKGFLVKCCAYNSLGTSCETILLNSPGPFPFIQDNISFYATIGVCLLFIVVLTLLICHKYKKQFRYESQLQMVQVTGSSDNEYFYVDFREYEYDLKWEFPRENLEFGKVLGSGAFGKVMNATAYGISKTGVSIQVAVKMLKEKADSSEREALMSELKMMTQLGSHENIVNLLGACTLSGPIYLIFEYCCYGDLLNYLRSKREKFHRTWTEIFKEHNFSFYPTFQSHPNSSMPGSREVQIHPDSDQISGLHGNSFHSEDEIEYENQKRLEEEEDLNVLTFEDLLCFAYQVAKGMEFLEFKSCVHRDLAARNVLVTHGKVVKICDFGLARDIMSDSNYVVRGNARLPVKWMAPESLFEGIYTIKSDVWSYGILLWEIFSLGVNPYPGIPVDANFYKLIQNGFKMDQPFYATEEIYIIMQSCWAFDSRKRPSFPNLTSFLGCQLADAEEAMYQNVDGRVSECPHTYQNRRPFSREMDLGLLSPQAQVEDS

[8] = target: Voltage-gated inwardly rectifying potassium channel KCNH2 (Homo sapiens, UniProt Q12809); assay: Inhibition of human ERG by cell-based electrophysiology assay
Sequence of Voltage-gated inwardly rectifying potassium channel KCNH2 (Q12809 whole entry): as the sequence (Q12809 whole entry) above

SMILES	metabolised at 0.5 h [1] [%]	metabolised at 0.5 h [2] [%]	IC50 [3] [nM]	GI50 [4] [nM]	inhibition at 10 µM [5] [%]	Kd [6] [nM]	Kd [7] [nM]	IC50 [8] [nM]
Cc1cc(CN2CCN(c3c(Br)cnc4[nH]c(-c5ccc(N6CCOCC6)cc5)nc34)CC2)no1	50	99	7	860				
Cc1cc(CN2CCN(c3c(Cl)cnc4[nH]c(-c5ccc(N6CCN(C)CC6)cc5F)nc34)CC2)no1	65	99	87	7500	81			
Cc1cc(CN2CCN(c3c(Cl)cnc4[nH]c(-c5cn(C)nc5C5CC5)nc34)CC2)no1	80	64	4					
Cc1nn(C)cc1-c1nc2c(N3CCN(Cc4cncnc4)CC3)c(Cl)cnc2[nH]1	78	50	22	950	32	15	5.9	
Cc1cc(CN2CCN(c3c(Br)cnc4[nH]c(-c5cncn5C)nc34)CC2)no1			15	2180		62	14	
Cc1cc(CN2CCN(c3c(Cl)cnc4nc(-c5ccc(N6CCN(C)CC6)c(F)c5)[nH]c34)CC2)no1	20	68	11	380	37			
Cc1cc(CN2CCN(c3c(Cl)cnc4nc(-c5nccn5C)[nH]c34)CC2)no1			564	16300				
CCN1CCN(c2ccc(-c3nc4c(N5CCN(Cc6cc(C)on6)CC5)c(Cl)cnc4[nH]3)cc2)CC1	37	72	6	461	68			
Cc1nn(C)cc1-c1nc2c(N3CCN(Cc4ncon4)CC3)c(Cl)cnc2[nH]1	67	22						
Cc1cc(CN2CCN(c3c(Br)cnc4nc(-c5ccc(N6CCN(C)CC6)cc5)[nH]c34)CC2)no1	36	86			75	4.9	1.2	
Cc1cc(CN2CCN(c3c(Cl)cnc4nc(-c5cccc(CN(C)C)c5)[nH]c34)CC2)no1	29	36	54	840	85			
Cc1cc(CN2CCN(c3c(Cl)cnc4nc(-c5ccn(C)n5)[nH]c34)CC2)no1			118	2600				
Cc1cc(CN2CCN(c3c(Br)cnc4nc(-c5csnn5)[nH]c34)CC2)no1			600	20000				
Cc1cc(CN2CCN(c3c(Cl)cnc4[nH]c(-c5cnn(C(C)C)c5)nc34)CC2)no1	30	17	35	2220	71			
Cc1nc(CN2CCN(c3c(Cl)cnc4[nH]c(-c5cn(C)nc5C)nc34)CC2)no1	58	20						
Cc1cc(CN2CCN(c3c(Cl)cnc4nc(-c5cccc(CN6CCOCC6)c5)[nH]c34)CC2)no1	69	71	47	113	15			

SMILES	metabolised at 0.5 h [1] [%]	metabolised at 0.5 h [2] [%]	IC50 [3] [nM]	GI50 [4] [nM]	inhibition at 10 µM [5] [%]	Kd [6] [nM]	Kd [7] [nM]	IC50 [8] [nM]
Cc1cc(CN2CCN(c3c(Cl)cnc4nc(-c5cc(C)on5)[nH]c34)CC2)no1			434	1150				
CCn1cc(-c2nc3ncc(Cl)c(N4CCN(Cc5cc(C)on5)CC4)c3[nH]2)cn1	16	22	41	2180	51			
Cc1nn(C)cc1-c1nc2c(N3CCN(Cc4ncn(C)n4)CC3)c(Cl)cnc2[nH]1	97	24	93	3140	14			
Cc1cc(CN2CCN(c3c(Cl)cnc4[nH]c(-c5cccc(N6CCN(C)CC6)c5)nc34)CC2)no1	40	24	26	667		26	5.4	9500
Cc1nn(C)cc1-c1nc2ncc(Cl)c(N3CCN(Cc4cnccn4)CC3)c2[nH]1	99	76	27	1090	23			
Cc1cc(CN2CCN(c3c(Cl)cnc4[nH]c(-c5cnn(C)c5)nc34)CC2)no1			45	1800		66	12	
CC(=O)N1CCN(c2ccc(-c3nc4ncc(Br)c(N5CCN(Cc6cc(C)on6)CC5)c4[nH]3)cc2)CC1	25	94	9	758	92			
Cc1nn(C)cc1-c1nc2ncc(Cl)c(N3CCN(Cc4nonc4C)CC3)c2[nH]1	91	54	6	250	50			
Cc1cc(CN2CCN(c3c(Cl)cnc4nc(-c5ccc(N6CCN(C)CC6)cc5)[nH]c34)CC2)no1	25	89		570				
Cc1cc(CN2CCN(c3c(Cl)cnc4[nH]c(-c5ccoc5)nc34)CC2)no1			68	6500				
COCCN1CCN(c2ccc(-c3nc4ncc(Br)c(N5CCN(Cc6cc(C)on6)CC5)c4[nH]3)cc2)CC1	66	69	12	1000	54			
Cc1cc(CN2CCN(c3c(Cl)cnc4nc(-c5ccnn5C)[nH]c34)CC2)no1			147	3190				
Cc1cc(CN2CCN(c3c(Cl)cnc4[nH]c(-c5cn(C)nc5C)nc34)CC2)no1	48	38	13	597		10	2.4	6300
Cc1cc(CN2CCN(c3c(Cl)cnc4[nH]c(-c5cccc(OCCN(C)C)c5)nc34)CC2)no1	23	18	130	850	88			
Cc1cc(CN2CCN(c3c(Cl)cnc4[nH]c(-c5cnn(CC(F)F)c5)nc34)CC2)no1	12	0	45	1600	82			
Cc1cc(CN2CCN(c3c(Br)cnc4nc(-c5nc(C)oc5C)[nH]c34)CC2)no1			2200	4570				
